From ChEMBL document CHEMBL1143019, “Hybrid molecules of estrone: new compounds with potential antibacterial, antifungal, and antiproliferative activities” (2007)
In brackets after ≈: the same amount, converted by molar mass.

Tests used:
[1] = test system: Mycobacterium tuberculosis; assay: Antimicrobial activity against Mycobacterium tuberculosis My 331/88 after 14 days; format: functional; conditions: 336 h
[2] = test system: Mycobacterium avium; assay: Antimicrobial activity against Mycobacterium avium My 330/88 after 14 days; format: functional; conditions: 336 h
[3] = test system: Mycobacterium avium; assay: Antimicrobial activity against Mycobacterium avium My 330/88 after 21 days; format: functional; conditions: 504 h
[4] = test system: Mycobacterium kansasii; assay: Antimicrobial activity against Mycobacterium kansasii My 235/80 after 7 days; format: functional; conditions: 168 h
How it was run: (§1)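 Run in Šula semisynthetic liquid medium containing bovine serum. Compounds added as DMSO solutions at final concentrations of […]. Each strain was also inoculated onto Löwenstein–Jensen medium to control inoculum sterility and growth.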

[5] = test system: Mycobacterium kansasii; assay: Antimicrobial activity against Mycobacterium kansasii My 6509/96 after 7 days; format: functional; conditions: 168 h; how it was run: as §1
[6] = test system: Mycobacterium kansasii; assay: Antimicrobial activity against Mycobacterium kansasii My 6509/96 after 14 days; format: functional; conditions: 336 h; how it was run: as §1
[7] = test system: Candida albicans; assay: Antifungal activity against Candida albicans ATCC 44859 after 24 hrs; format: functional; conditions: ATCC 44859, 24 h
How it was run: (§2)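 Modified NCCLS M27-A broth microdilution with clinical isolates subcultured on Sabouraud dextrose agar. Suspensions diluted 1:50 in RPMI 1640 to give a final inoculum of 0.5–2.5×10³ CFU/mL for yeasts or 0.5–5×10⁴ CFU/mL for molds. The RPMI had L-glutamine, no bicarbonate, and 0.165 M MOPS to pH 7.0. Twofold dilutions from 250 to 0.49. Plates held at 35 °C, humid, without agitation. MIC is the lowest concentration giving ≥80% inhibition versus drug-free control, read at 24 and 48 h.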

[8] = test system: Candida albicans; assay: Antifungal activity against Candida albicans ATCC 44859 after 48 hrs; format: functional; conditions: ATCC 44859, 48 h; how it was run: as §2
[9] = test system: Candida tropicalis; assay: Antifungal activity against Candida tropicalis 156 after 24 hrs; format: functional; how it was run: as §2
[10] = test system: Candida tropicalis; assay: Antifungal activity against Candida tropicalis 156 after 48 hrs; format: functional; how it was run: as §2
[11] = test system: Pichia kudriavzevii; assay: Antifungal activity against Candida krusei E28 after 24 hrs; format: functional; how it was run: as §2
[12] = test system: Pichia kudriavzevii; assay: Antifungal activity against Candida krusei E28 after 48 hrs; format: functional; how it was run: as §2
[13] = test system: Nakaseomyces glabratus; assay: Antifungal activity against Candida glabrata 20/I after 24 hrs; format: functional; how it was run: as §2
[14] = test system: Nakaseomyces glabratus; assay: Antifungal activity against Candida glabrata 20/I after 48 hrs; format: functional; how it was run: as §2
[15] = test system: Trichosporon beigelii; assay: Antifungal activity against Trichosporon beigelii 1188 after 24 hrs; format: functional; how it was run: as §2
[16] = test system: Trichosporon beigelii; assay: Antifungal activity against Trichosporon beigelii 1188 after 48 hrs; format: functional; how it was run: as §2
[17] = test system: Aspergillus fumigatus; assay: Antifungal activity against Aspergillus fumigatus 231 after 24 hrs; format: functional; how it was run: as §2
[18] = test system: Aspergillus fumigatus; assay: Antifungal activity against Aspergillus fumigatus 231 after 48 hrs; format: functional; how it was run: as §2
[19] = test system: Lichtheimia corymbifera; assay: Antifungal activity against Absidia corymbifera 272 after 24 hrs; format: functional; how it was run: as §2
[20] = test system: Lichtheimia corymbifera; assay: Antifungal activity against Absidia corymbifera 272 after 48 hrs; format: functional; how it was run: as §2
[21] = test system: Trichophyton benhamiae; assay: Antifungal activity against Trichophyton mentagrophytes 445 after 72 hrs; format: functional, Arthroderma benhamiae
How it was run: (§3)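 Same modified M27-A microdilution with the mold inoculum of 0.5–5×10⁴ CFU/mL. Medium was RPMI 1640 with L-glutamine, no bicarbonate, and 0.165 M MOPS at pH 7.0. Twofold dilutions from 250 to 0.49. Incubated at 35 °C in a humid atmosphere.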

[22] = test system: Trichophyton benhamiae; assay: Antifungal activity against Trichophyton mentagrophytes 445 after 120 hrs; format: functional, Arthroderma benhamiae; how it was run: as §3
[23] = test system: L929; assay: Antiproliferative activity against mouse L929 cells after 72 hrs; format: functional; conditions: L929, 72 h
How it was run: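 About 10,000 adherent cells per well in RPMI 1640 with 10% heat-inactivated FBS and penicillin/streptomycin, without HEPES. Exposed to 10 concentrations for 72 h at 37 °C in humidified 5% CO₂. Monolayers fixed with glutaraldehyde, stained 15 min with 0.05% methylene blue, and eluted with 0.33 N HCl; OD read at 630 nm. GI50 derived from dose–response curves relative to control.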

[24] = test system: K562; assay: Antiproliferative activity against human K562 cells after 72 hrs; format: functional; conditions: K562, 72 h
How it was run: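 About 10,000 suspension cells per well in RPMI 1640 with 10% heat-inactivated FBS and penicillin/streptomycin, without HEPES. Exposed to 10 concentrations for 72 h at 37 °C in humidified 5% CO₂. Wells diluted 1:50 in CASYTON and counted electronically, each result the mean of three successive counts. GI50 is where the concentration–response curve crosses 50% of control cell count.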

[25] = test system: HeLa; assay: Cytotoxicity against human HeLa cells after 72 hrs; format: functional; conditions: for CC50: Homo sapiens, HeLa, 72 h
How it was run: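 About 10,000 cells per well in RPMI 1640 were preincubated 48 h without compound. The 10 test concentrations were then applied onto the monolayers and incubated 72 h at 37 °C in humidified 5% CO₂. Monolayers fixed with glutaraldehyde, stained with 0.05% methylene blue, and eluted with 0.33 N HCl; optical density measured at 630 nm.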

[26] = test system: Staphylococcus aureus; assay: Antibacterial activity against Staphylococcus aureus SG 511 after 24 hrs by micro-broth dilution method; format: functional; conditions: SG 511, 24 h
How it was run: (§4)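 Microbroth dilution per NCCLS guidelines. Bacteria grown overnight at 37 °C in Mueller–Hinton broth. Compound solution serially diluted twofold in MHB, then wells inoculated to a final 5×10⁵ CFU/mL. Incubated 24 h at 37 °C. MIC (µg/mL) read on an automatic plate reader as the lowest dilution allowing no visible growth.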

[27] = test system: Staphylococcus aureus; assay: Antibacterial activity against methicillin-resistant Staphylococcus aureus 994/93 after 24 hrs by micro-broth dilution method; format: functional
How it was run: (§5)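 Broth microdilution per NCCLS in Mueller–Hinton broth. Overnight cultures grown at 37 °C. Compound serially diluted twofold, then wells inoculated to a final 5×10⁵ CFU/mL. Plates held at 37 °C for 24 h. MIC (µg/mL) read on an automatic plate reader as the lowest dilution with no visible growth.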

[28] = test system: Staphylococcus aureus; assay: Antibacterial activity against methicillin-resistant Staphylococcus aureus 134/94 after 24 hrs by microbroth dilution method; format: functional; how it was run: as §5
[29] = test system: Micrococcus luteus; assay: Antibacterial activity against Micrococcus luteus ATCC 10240 after 24 hrs by microbroth dilution method; format: functional; conditions: ATCC 10240, 24 h; how it was run: as §4
[30] = test system: Enterococcus faecalis; assay: Antibacterial activity against Enterococcus faecalis 1528 after 24 hrs by micro-broth dilution method; format: functional; how it was run: as §4
[31] = test system: Mycolicibacterium smegmatis; assay: Antimicrobial activity against Mycobacterium smegmatis SG 987 after 24 hrs by micro-broth dilution method; format: functional; how it was run: as §4
[32] = test system: Mycolicibacterium aurum; assay: Antimicrobial activity against Mycobacterium aurum SB 66 after 24 hrs by micro-broth dilution method; format: functional; how it was run: as §4
[33] = test system: Mycolicibacterium vaccae; assay: Antimicrobial activity against Mycobacterium vaccae 10670 after 24 hrs by micro-broth dilution method; format: functional; how it was run: as §4
[34] = test system: Mycolicibacterium fortuitum; assay: Antimicrobial activity against Mycobacterium fortuitum Borstel after 24 hrs by microbroth dilution method; format: functional; how it was run: as §4
[35] = test system: Mycobacterium tuberculosis; assay: Antimicrobial activity against Mycobacterium tuberculosis My 331/88 after 21 days; format: functional; conditions: 504 h
[36] = test system: Mycobacterium kansasii; assay: Antimicrobial activity against Mycobacterium kansasii My 235/80 after 14 days; format: functional; conditions: 336 h; how it was run: as §1
[37] = test system: Mycobacterium kansasii; assay: Antimicrobial activity against Mycobacterium kansasii My 235/80 after 21 days; format: functional; conditions: 504 h; how it was run: as §1

C[C@]12CC[C@@H]3c4ccc(OCCCCCCCBr)cc4CC[C@H]3[C@@H]1CCC2=O
MIC [1]: 32 µM (≈ 14.3 µg/mL) | MIC [2]: 16 µM (≈ 7.16 µg/mL) | MIC [3]: 32 µM (≈ 14.3 µg/mL) | MIC [4]: 62.5 µM (≈ 28 µg/mL) | MIC [5]: 62.5 µM (≈ 28 µg/mL) | MIC [6]: 62.5 µM (≈ 28 µg/mL) | MIC [7]: > 125 µM | MIC [8]: > 125 µM | MIC [9]: > 125 µM | MIC [10]: > 125 µM | MIC [11]: > 125 µM | MIC [12]: > 125 µM | MIC [13]: > 125 µM | MIC [14]: > 125 µM | MIC [15]: > 125 µM | MIC [16]: > 125 µM | MIC [17]: > 125 µM | MIC [18]: > 125 µM | MIC [19]: > 125 µM | MIC [20]: > 125 µM | MIC [21]: > 125 µM | MIC [22]: > 125 µM | GI50 [23]: 49.9 µg/mL (≈ 112 µM) | GI50 [24]: 13.1 µg/mL (≈ 29.3 µM) | CC10 [25]: 16.3 µg/mL (≈ 36.4 µM) | CC50 [25]: > 50 µg/mL

C[C@]12CC[C@@H]3c4ccc(OCCCCCCC[n+]5ccc(SCc6ccc(Cl)cc6)cc5)cc4CC[C@H]3[C@@H]1CCC2=O.[Br-]
MIC [26]: 3.12 µg/mL | MIC [27]: 3.12 µg/mL | MIC [28]: 3.12 µg/mL | MIC [29]: 0.8 µg/mL | MIC [30]: 3.12 µg/mL | MIC [31]: 6.25 µg/mL | MIC [32]: 3.12 µg/mL | MIC [33]: 1.56 µg/mL | MIC [34]: 6.25 µg/mL | MIC [1]: 16 µM | MIC [35]: 16 µM | MIC [2]: 8 µM | MIC [3]: 8 µM | MIC [4]: 16 µM | MIC [36]: 16 µM | MIC [37]: 16 µM | MIC [5]: 16 µM | MIC [6]: 16 µM | MIC [7]: 7.8 µM | MIC [8]: 7.8 µM | MIC [9]: 15.6 µM | MIC [10]: 15.6 µM | MIC [11]: 7.8 µM | MIC [12]: 15.6 µM | MIC [13]: 15.6 µM | MIC [14]: 15.6 µM | MIC [15]: 7.8 µM | MIC [16]: 7.8 µM | MIC [17]: 15.6 µM | MIC [18]: 31 µM | MIC [19]: 62.5 µM | MIC [20]: 62.5 µM | MIC [21]: 7.8 µM | MIC [22]: 15.6 µM | GI50 [23]: 2.8 µg/mL | GI50 [24]: 1 µg/mL | CC10 [25]: 1.9 µg/mL | CC50 [25]: 4.1 µg/mL
